Experimental data: ChEMBL document CHEMBL4689842, “EUbOPEN Chemogenomics Library wave 1” (2021)
Several values for one entry are separate records, joined by “and”; a condition that tells them apart may be missing. Equal entries are not always repeated.

Tested on: Fibroblast
Test: Multiplex assay against human fibroblast
Format: toxicity, cell-based
How it was run: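 Compound was added to live cells that had been stained at seeding with Hoechst33342, BioTracker Green Microtubule Cytoskeleton Dye, MitoTracker Red and Annexin V Alexa Fluor 680, and imaging followed on a CQ1 microscope at 37°C and 5% CO2. CellPathfinder machine-learning gating divided cells into Hoechst high-intensity objects or normal cells, normal cells into healthy, pyknosed or fragmented nuclei, and pyknosed cells into mitotic or apoptotic. Tubulin, mitochondrial-mass and membrane-permeability phenotypes are per cents of healthy-nucleus cells.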

[1] = 12 h, 1 µM, compound concentration 1 uM, replicate 1
[2] = 12 h, 1 µM, compound concentration 1 uM, replicate 2
[3] = 12 h, 10 µM, compound concentration 10 uM, replicate 1
[4] = 12 h, 10 µM, compound concentration 10 uM, replicate 2
[5] = 24 h, 1 µM, compound concentration 1 uM, replicate 1
[6] = 24 h, 1 µM, compound concentration 1 uM, replicate 2
[7] = 24 h, 10 µM, compound concentration 10 uM, replicate 1
[8] = 24 h, 10 µM, compound concentration 10 uM, replicate 2

CNC(=O)Nc1ccc2c(c1)[C@@]1(CC2)OC(=O)N(CC(=O)N(Cc2ccc(F)cc2)[C@@H](C)C(F)(F)F)C1=O [A-486]
Population Apoptotic (%) [1]: 68% | Population Fragmented Nuclei (%) [1]: 21% | Population Healthy Nuclei (%) [1]: 60% | Population Hoechst High Intensity Objects (%) [1]: 9% | Population Membrane Permeable-Phenotype (%) [1]: 31% | Population Mitochondria Different-Phenotype (%) [1]: 4% | Population Mitotic Cells (%) [1]: 31% | Population Normal (%) [1]: 90% | Population Pyknosed Nuclei (%) [1]: 18% | Population Tubulin-Different-Phenotype (%) [1]: 55% | Total Cell Count [1]: 291 | Population Apoptotic (%) [2]: 75% | Population Fragmented Nuclei (%) [2]: 57% | Population Healthy Nuclei (%) [2]: 21% | Population Hoechst High Intensity Objects (%) [2]: 34% | Population Membrane Permeable-Phenotype (%) [2]: 41% | Population Mitochondria Different-Phenotype (%) [2]: 8% | Population Mitotic Cells (%) [2]: 25% | Population Normal (%) [2]: 65% | Population Pyknosed Nuclei (%) [2]: 21% | Population Tubulin-Different-Phenotype (%) [2]: 91% | Total Cell Count [2]: 87 | Population Apoptotic (%) [3]: 55% | Population Fragmented Nuclei (%) [3]: 24% | Population Healthy Nuclei (%) [3]: 61% | Population Hoechst High Intensity Objects (%) [3]: 14% | Population Membrane Permeable-Phenotype (%) [3]: 7% | Population Mitochondria Different-Phenotype (%) [3]: 5% | Population Mitotic Cells (%) [3]: 45% | Population Normal (%) [3]: 85% | Population Pyknosed Nuclei (%) [3]: 14% | Population Tubulin-Different-Phenotype (%) [3]: 7% | Total Cell Count [3]: 160 | Population Apoptotic (%) [4]: 33% | Population Fragmented Nuclei (%) [4]: 57% | Population Healthy Nuclei (%) [4]: 37% | Population Hoechst High Intensity Objects (%) [4]: 29% | Population Membrane Permeable-Phenotype (%) [4]: 15% | Population Mitochondria Different-Phenotype (%) [4]: 10% | Population Mitotic Cells (%) [4]: 66% | Population Normal (%) [4]: 70% | Population Pyknosed Nuclei (%) [4]: 5% | Population Tubulin-Different-Phenotype (%) [4]: 45% | Total Cell Count [4]: 77 | Population Apoptotic (%) [5]: 56% | Population Fragmented Nuclei (%) [5]: 23% | Population Healthy Nuclei (%) [5]: 59% | Population Hoechst High Intensity Objects (%) [5]: 14% | Population Membrane Permeable-Phenotype (%) [5]: 17% | Population Mitochondria Different-Phenotype (%) [5]: 6% | Population Mitotic Cells (%) [5]: 43% | Population Normal (%) [5]: 85% | Population Pyknosed Nuclei (%) [5]: 17% | Population Tubulin-Different-Phenotype (%) [5]: 46% | Total Cell Count [5]: 300 | Population Apoptotic (%) [6]: 71% | Population Fragmented Nuclei (%) [6]: 63% | Population Healthy Nuclei (%) [6]: 23% | Population Hoechst High Intensity Objects (%) [6]: 33% | Population Membrane Permeable-Phenotype (%) [6]: 50% | Population Mitochondria Different-Phenotype (%) [6]: 16% | Population Mitotic Cells (%) [6]: 28% | Population Normal (%) [6]: 66% | Population Pyknosed Nuclei (%) [6]: 13% | Population Tubulin-Different-Phenotype (%) [6]: 66% | Total Cell Count [6]: 78 | Population Apoptotic (%) [7]: 60% | Population Fragmented Nuclei (%) [7]: 30% | Population Healthy Nuclei (%) [7]: 53% | Population Hoechst High Intensity Objects (%) [7]: 14% | Population Membrane Permeable-Phenotype (%) [7]: 12% | Population Mitochondria Different-Phenotype (%) [7]: 1% | Population Mitotic Cells (%) [7]: 39% | Population Normal (%) [7]: 85% | Population Pyknosed Nuclei (%) [7]: 15% | Population Tubulin-Different-Phenotype (%) [7]: 8% | Total Cell Count [7]: 177 | Population Apoptotic (%) [8]: 100% | Population Fragmented Nuclei (%) [8]: 56% | Population Healthy Nuclei (%) [8]: 40% | Population Hoechst High Intensity Objects (%) [8]: 38% | Population Membrane Permeable-Phenotype (%) [8]: 25% | Population Mitochondria Different-Phenotype (%) [8]: 0% | Population Mitotic Cells (%) [8]: 0% | Population Normal (%) [8]: 61% | Population Pyknosed Nuclei (%) [8]: 4% | Population Tubulin-Different-Phenotype (%) [8]: 10% | Total Cell Count [8]: 81

Cc1cc(NC(=O)c2cccc(S(F)(F)(F)(F)F)c2)cc(-n2ccn3nc(-c4cccnc4)cc23)c1 [BAY-309]
Population Apoptotic (%) [3]: 72% and 60% | Population Fragmented Nuclei (%) [3]: 29% and 25% | Population Healthy Nuclei (%) [3]: 45% and 52% | Population Hoechst High Intensity Objects (%) [3]: 11% and 13% | Population Mitochondria Different-Phenotype (%) [3]: 16% and 14% | Population Mitotic Cells (%) [3]: 27% and 39% | Population Normal (%) [3]: 88% and 86% | Population Pyknosed Nuclei (%) [3]: 25% and 22% | Total Cell Count [3]: 260 and 213 | Population Apoptotic (%) [4]: 54% and 62% | Population Fragmented Nuclei (%) [4]: 66% and 44% | Population Healthy Nuclei (%) [4]: 20% and 40% | Population Hoechst High Intensity Objects (%) [4]: 29% and 31% | Population Membrane Permeable-Phenotype (%) [4]: 16% and 20% | Population Mitochondria Different-Phenotype (%) [4]: 33% and 35% | Population Mitotic Cells (%) [4]: 45% and 37% | Population Normal (%) [4]: 70% and 68% | Population Pyknosed Nuclei (%) [4]: 12% and 16% | Population Tubulin-Different-Phenotype (%) [4]: 50% and 80% | Total Cell Count [4]: 122 and 73 | Population Apoptotic (%) [7]: 80% and 62% | Population Fragmented Nuclei (%) [7]: 24% and 21% | Population Healthy Nuclei (%) [7]: 47% and 56% | Population Hoechst High Intensity Objects (%) [7]: 16% and 15% | Population Mitotic Cells (%) [7]: 19% and 37% | Population Normal (%) [7]: 83% and 84% | Population Pyknosed Nuclei (%) [7]: 28% and 21% | Population Tubulin-Different-Phenotype (%) [7]: 83% and 28% | Total Cell Count [7]: 241 and 216 | Population Apoptotic (%) [8]: 60% and 90% | Population Fragmented Nuclei (%) [8]: 66% and 57% | Population Healthy Nuclei (%) [8]: 20% and 26% | Population Hoechst High Intensity Objects (%) [8]: 36% and 25% | Population Membrane Permeable-Phenotype (%) [8]: 11% and 0% | Population Mitochondria Different-Phenotype (%) [8]: 29% and 22% | Population Normal (%) [8]: 63% and 75% | Population Pyknosed Nuclei (%) [8]: 12% and 15% | Population Tubulin-Different-Phenotype (%) [8]: 41% | Total Cell Count [8]: 128 and 92
